Assay results: ChEMBL document CHEMBL1811872, “Tryptophan 2,3-dioxygenase (TDO) inhibitors. 3-(2-(pyridyl)ethenyl)indoles as potential anticancer immunomodulators” (J Med Chem, 2011)

Substrate: N[C@@H](Cc1c[nH]c2ccccc12)C(=O)O
Experiment: Activity of human recombinant TDO expressed in Escherichia coli BL21 using L-tryptophan as substrate by measuring conversion of N-formylkynurenine into kynurenine per mg of protein after 30 mins by Michaelis-Menten steady state analysis
How it was run: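 Crude extract of E. coli overexpressing recombinant human TDO (~3 μg total protein) was added to prewarmed mix: 50 mM phosphate pH 7.5, 20 mM ascorbate, 10 μM methylene blue, 500 IU/mL catalase and varied L-Trp. Run at 37 °C, stopped with TCA at 2 and 4 min, then 65 °C for 30 min. Kynurenine was read at 480 nm with Ehrlich's reagent against a kynurenine standard curve; rate taken from 2–4 min.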

B1: Tryptophan 2,3-dioxygenase (Homo sapiens), P48775 (protein)
chain: MSGCPFLGNNFGYTFKKLPVEGSEEDKSQTGVNRASKGGLIYGNYLHLEKVLNAQELQSETKGNKIHDEHLFIITHQAYELWFKQILWELDSVREIFQNGHVRDERNMLKVVSRMHRVSVILKLLVQQFSILETMTALDFNDFREYLSPASGFQSLQFRLLENKIGVLQNMRVPYNRRHYRDNFKGEENELLLKSEQEKTLLELVEAWLERTPGLEPHGFNFWGKLEKNITRGLEEEFIRIQAKEESEEKEEQVAEFQKQKEVLLSLFDEKRHEHLLSKGERRLSYRALQGALMIYFYREEPRFQVPFQLLTSLMDIDSLMTKWRYNHVCMVHRMLGSKAGTGGSSGYHYLRSTVSDRYKVFVDLFNLSTYLIPRHWIPKMNPTIHKFLYTAEYCDSSYFSSDESD
B1 was tested, and the Km was 167 µM and the Vmax was 97 µM/s.
